Assay [1] has as its target Stromelysin-1 (Homo sapiens) (UniProt P08254). The experiment in a line: Inhibition of MMP3.
Another assay has as its target T1, Caspase-1 (Homo sapiens) (UniProt P29466).
T1 sequence (whole entry): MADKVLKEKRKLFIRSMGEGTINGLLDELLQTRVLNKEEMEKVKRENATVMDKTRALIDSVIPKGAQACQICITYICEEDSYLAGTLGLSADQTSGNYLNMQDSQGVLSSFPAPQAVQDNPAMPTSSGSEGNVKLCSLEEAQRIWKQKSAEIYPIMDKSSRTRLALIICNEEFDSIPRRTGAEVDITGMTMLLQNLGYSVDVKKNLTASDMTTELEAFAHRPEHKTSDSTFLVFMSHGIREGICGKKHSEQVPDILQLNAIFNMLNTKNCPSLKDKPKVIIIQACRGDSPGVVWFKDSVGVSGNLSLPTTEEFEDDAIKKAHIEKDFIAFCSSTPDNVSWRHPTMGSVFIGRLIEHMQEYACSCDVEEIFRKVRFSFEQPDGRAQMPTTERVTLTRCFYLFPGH
Nature of the assay: Inhibition of caspase 1.

In a further assay the test system is NCI-H460. The experiment in a line: Growth inhibition of human NCI-H460 cells. The assay is classed as functional, cell-based. In outline: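 Run by the NCI Developmental Therapeutics Program human cancer cell line screen in its single-dose–response format.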

Active and inactive are the calls of the source. The rule behind the calls is not given here.

Stromelysin-1 (Homo sapiens), sequence (P08254 100-477 limits assumed): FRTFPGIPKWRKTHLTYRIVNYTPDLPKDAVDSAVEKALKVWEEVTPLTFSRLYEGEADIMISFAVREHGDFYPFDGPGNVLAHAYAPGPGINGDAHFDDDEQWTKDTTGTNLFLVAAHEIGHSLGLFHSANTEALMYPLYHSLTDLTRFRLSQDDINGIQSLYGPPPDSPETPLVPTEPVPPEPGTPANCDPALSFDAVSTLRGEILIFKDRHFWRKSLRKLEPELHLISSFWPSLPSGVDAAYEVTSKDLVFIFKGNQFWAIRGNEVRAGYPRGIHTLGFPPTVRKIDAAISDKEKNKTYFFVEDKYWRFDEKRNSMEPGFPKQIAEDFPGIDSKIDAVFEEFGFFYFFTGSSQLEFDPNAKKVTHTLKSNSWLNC

Turning to `COC(=O)[C@]12C(=O)[C@H](C)O[C@@H]3OC(=O)[C@](C)(C[C@H]4C(C)=C5CC(=O)OC(C)(C)C5=CC[C@@]41C)[C@@H]32`, the result (in assay [1]; at Caspase-1 (Homo sapiens)) was Active.

As for `C=C1[C@@]2(C)C[C@H]3C(C)=C4CC(=O)OC(C)(C)C4=CC[C@]3(C)[C@]1(C(=O)OC)C(=O)[C@@](C)(O)C2=O`, the result (in assay [1]; on Caspase-1 (Homo sapiens); with NCI-H460) was Active.

As for `COC(=O)[C@]12C(=O)[C@H](C)O[C@@H]3OC(=O)[C@](C)(C[C@H]4[C@]5(CO5)C5=CC(=O)OC(C)(C)C5=CC[C@@]41C)[C@@H]32`, the outcome (in assay [1]; on Caspase-1 (Homo sapiens)) was Active.

In the case of `C[C@@H]1O[C@@H]2OC(=O)[C@]3(C)C[C@@H]4[C@](C)(C(=O)C=C5C(=CC(=O)OC5(C)C)[C@@]45CO5)[C@H](C1=O)[C@H]23`, the result (in assay [1]; on Caspase-1 (Homo sapiens); with NCI-H460) was Active.

For the compound `C=C1[C@@]2(C)C[C@H]3[C@@]4(C)C(=CC[C@]3(C)[C@]1(C(=O)OC)C(=O)[C@@](C)(O)C2=O)C(C)(C)C(=O)C[C@H]4O`, the result (in assay [1]; on Caspase-1 (Homo sapiens)) was Active.

The values above are taken from ChEMBL document CHEMBL1141337, “The berkeleyacetals, three meroterpenes from a deep water acid mine waste Penicillium” (J Nat Prod, 2007).
